For test [1], the system named is Staphylococcus aureus. Nature of the test: Antibacterial activity against methicillin resistant and vancomycin intermediate resistant Staphylococcus aureus MU50 assessed as reduction in bacterial growth incubated for 18 to 24 hrs by broth microdilution method. Format: functional. To be noted: time 18-24 hrs. The gist of the method:
(§1)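 Broth microdilution in cation-adjusted Mueller-Hinton broth per CLSI; inoculum 10⁶ bacteria/mL. Two-fold serial dilutions, compound in broth with 5% DMSO mixed 1:1 with bacterial suspension, giving 2.5% DMSO final. Top concentration 0.1, 0.4 or 0.8 mM depending on solubility. Incubated 18–24 h at 37 °C. MIC = lowest concentration preventing visible growth.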
A general note: Dilution methods test growth across graded concentrations, often in twofold steps.

Test [2] deals with Staphylococcus aureus. Nature of the test: Antibacterial activity against hospital-acquired vancomycin resistant Staphylococcus aureus VRS-1 assessed as reduction in bacterial growth incubated for 18 to 24 hrs by broth microdilution method. The test is classed as functional. Conditions: time 18-24 hrs. Summed up:
as §1

Test [3] concerns Enterococcus faecalis. The experiment in a line: Antibacterial activity against Enterococcus faecalis ATCC 29212 assessed as reduction in bacterial growth incubated for 18 to 24 hrs by broth microdilution method. The test is classed as functional. Conditions: time 18-24 hrs.
The subject of test [4] is Staphylococcus aureus. Nature of the test: Antibacterial activity against community-acquired methicillin and erythromycin resistant Staphylococcus aureus SA325 assessed as reduction in bacterial growth incubated for 18 to 24 hrs by broth microdilution method. Format: functional. Conditions: time 18-24 hrs. The gist of the method: as §1
In the next test the test system is Cell membrane. The experiment in a line: Disruption of bacterial cell membrane in Staphylococcus aureus ATCC 25923 assessed as increase in PI uptake at 1 to 5 times MIC measured every 10 mins for 2 hrs by PI dye based spectrophotometry. The gist of the method:
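Mid-log S. aureus ATCC 25923 (grown in MHB from OD₆₀₀ 0.05) washed into BET buffer (pH 7.5) at 1.11×10⁶ CFU/mL with 12 nM propidium iodide; compound at 1, 2, 5× MIC, 5% DMSO final. SDS 0.5% positive, buffer negative control. Fluorescence (ex 532/em 620 nm) read in the dark every 10 min for 2 h; triplicate.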

Test [5] can be described thus: Inhibition of recombinant Enterococcus faecalis C-terminal His6-tagged DdlB expressed in Escherichia coli LMG194 using D-Ala as substrate preincubated with enzyme for 30 mins followed by substrate addition and measured after 20 mins by malachite green based colorimetric analysis. The gist of the method: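 DdlB (20 mg/L) malachite green phosphate assay: enzyme, inhibitor and 500 µM ATP preincubated 30 min at 30 °C in Tris-HCl pH 7.4 buffer with MgCl₂, KCl and 10% DMSO, then 1 mM D-Ala for 20 min; A650 read. IC₅₀ from 11 concentrations, also run with 0.01% Triton X-100; mean ± SD of triplicates, n ≥ 2; EC₅₀ given where maximal inhibition stayed below 50%.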

In test [6] the test system is Enterococcus faecalis. Nature of the test: Antibacterial activity against vancomycin resistant Enterococcus faecalis JH2-2::C1 harboring constitutive expression of Ddl and vanB ligase assessed as reduction in bacterial growth incubated for 18 to 24 hrs by broth microdilution method. Conditions: time 18-24 hrs. The test is classed as functional. Summed up:
as §1

Test [7] has as its system Staphylococcus aureus. Nature of the test: Antibacterial activity against methicillin and linezolid resistant Staphylococcus aureus NRS119 assessed as reduction in bacterial growth incubated for 18 to 24 hrs by broth microdilution method. The test is classed as functional. To be noted: time 18-24 hrs. Summed up: as §1
The test system of test [8] is Staphylococcus aureus. Nature of the test: Antibacterial activity against hospital-acquired methicillin/ciprofloxacin and moxifloxacin resistant Staphylococcus aureus SA481 assessed as reduction in bacterial growth incubated for 18 to 24 hrs by broth microdilution method. The test is classed as functional. To be noted: time 18-24 hrs. Summed up:
as §1

In test [9] the test system is Staphylococcus aureus. Nature of the test: Inhibition of Ddl in Staphylococcus aureus ATCC 25923 assessed as increase in D-Ala/D-Ala-D-Ala ratio at 2 times MIC incubated for 30 mins by UHPLC-MS/MS analysis. The gist of the method:
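Log-phase S. aureus ATCC 25923 in MHB with 5% DMSO (from OD₆₀₀ 0.05) treated with compound at 2× MIC for 0–30 min; untreated and D-cycloserine 2× MIC controls. Cells chilled, pelleted, washed in M9, lysed in ice-cold MeOH/H₂O/formic acid 80:20:0.1, supernatants derivatized with Marfey's reagent in triplicate; L-Ala, D-Ala, D-Ala-D-Ala quantified by UPLC-MS/MS.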

Test [10] deals with Enterococcus faecalis. Nature of the test: Antibacterial activity against vancomycin resistant Enterococcus faecalis BM4575 harboring VanE genotype, constitutive expression of Ddl and VanE D-Ala-D-Ser ligase assessed as reduction in bacterial growth incubated for 18 to 24 hrs by broth microdilution method. Format: functional. Conditions: time 18-24 hrs. The gist of the method: as §1

The test system of test [11] is Enterococcus faecalis. The experiment in a line: Antibacterial activity against vancomycin resistant Enterococcus faecalis BM4390 harboring VanB mutant with inactive Ddl and constitutive expression of D-Ala-D-Lac assessed as reduction in bacterial growth incubated for 18 to 24 hrs by broth microdilution method. The test is classed as functional. Conditions: time 18-24 hrs. Summed up: as §1

For test [12], the system named is Staphylococcus aureus. Nature of the test: Antibacterial activity against Staphylococcus aureus ATCC 25923 assessed as reduction in bacterial growth incubated for 18 to 24 hrs by broth microdilution method. The test is classed as functional. To be noted: time 18-24 hrs.
Test [13] is described as follows: Inhibition of Ddl in Streptococcus faecalis ATCC 8043 using D-[1-14C]-alanine as substrate preincubated with enzyme for 40 mins followed by substrate and addition and measured after 30 mins by TLC analysis. Set-up: species or system Enterococcus faecalis.
The subject of the next test is Pseudomonas aeruginosa. Nature of the test: Antibacterial activity against Pseudomonas aeruginosa PAO1 assessed as reduction in bacterial growth incubated for 18 to 24 hrs by broth microdilution method. Format: functional, organism-based. Conditions: time 18-24 hrs. Summed up:
(§2)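 Microdilution in cation-adjusted Mueller-Hinton broth per CLSI; two-fold compound series in CAMHB with 5% DMSO mixed 1:1 with bacterial suspension, giving 10⁶ bacteria/mL inoculum and 2.5% DMSO final. Top concentrations 0.1, 0.4 or 0.8 mM depending on solubility. Incubated 18–24 h at 37 °C; MIC read as lowest concentration preventing visible growth.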

The test system of another test is Klebsiella pneumoniae. The experiment in a line: Antibacterial activity against Klebsiella pneumoniae ATCC700603 assessed as reduction in bacterial growth incubated for 18 to 24 hrs by broth microdilution method. The test is classed as functional, organism-based. Conditions: 700603, time 18-24 hrs. Summed up: as §2
The subject of another test is Escherichia coli. Nature of the test: Antibacterial activity against Escherichia coli ATCC 25922 assessed as reduction in bacterial growth incubated for 18 to 24 hrs by broth microdilution method. The test is classed as functional, organism-based. Conditions: time 18-24 hrs. Summed up: as §2
Test [14] deals with Enterococcus faecalis. Nature of the test: Inhibition of recombinant Enterococcus faecalis C-terminal His6-tagged DdlB expressed in Escherichia coli LMG194 assessed as residual activity using D-Ala as substrate at 100 uM preincubated with enzyme for 30 mins followed by substrate addition and measured after 20 mins by malachite green based colorimetric analysis relative to control. Conditions: time 50.0 min. Summed up:
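Purified E. faecalis His-tagged DdlB (20 mg/L) preincubated 30 min at 30 °C with 100 µM compound and 500 µM ATP in 20 mM Tris-HCl pH 7.4, 10 mM MgCl₂, 10 mM KCl, 10% DMSO; 1 mM D-Ala added, 20 min at 30 °C. Phosphate detected with malachite green reagent, A650 after 25 min dark; residual activity versus no-inhibitor control, triplicate.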

Converted amounts (≈) assume the structure as drawn. The source made the active and inactive calls.

This note sets out measurements from ChEMBL document CHEMBL4680268, “Pharmacomodulations of the benzoyl-thiosemicarbazide scaffold reveal antimicrobial agents targeting d-alanyl-d-alanine ligase in bacterio” (Eur J Med Chem, 2020).

The term MIC denotes the smallest concentration in the dilution series that meets the test's criterion for growth inhibition. What is called IC50 is the concentration that inhibits the measured activity by half. Usually Ki stands for the dissociation constant of the complex between target and ligand, obtained from inhibition or displacement. A lower Ki goes with tighter binding.

Take `N[C@H]1CONC1=O` [LEVCYCLOSERINE]: the MIC with Staphylococcus aureus [1] was 627 µM (≈ 64 µg/mL); in the test with Staphylococcus aureus [2], 157 µM (≈ 16 µg/mL); in the test with Enterococcus faecalis [3], 1250 µM (≈ 128 µg/mL); with Staphylococcus aureus [4] it was 1250 µM (≈ 128 µg/mL); in the test on Enterococcus faecalis [6] it was 5020 µM (≈ 512 µg/mL); with Staphylococcus aureus [7], 627 µM (≈ 64 µg/mL). Besides, the MIC is 1250 µM (≈ 128 µg/mL) with Staphylococcus aureus [8], greater than 5020 µM in the test with Enterococcus faecalis [10], 5020 µM (≈ 512 µg/mL) in the test with Enterococcus faecalis [11] and 313 µM (≈ 32 µg/mL) in the test on Staphylococcus aureus [12]. For the same molecule, the outcome in the test with Cell membrane was inactive. Moreover, the IC50 in test [5] was 262 µM. The inhibition entry in the test on Staphylococcus aureus [9] is “Active”.
In test [13], `C[C@@H](CP(=O)(O)[C@@H](C)N)C(=O)O` had a Ki of 4 µM.
`O=C(NNC(=S)Nc1ccc(Cl)c(Cl)c1)c1ccccc1O`: the MIC worked out at 100 µM (≈ 35.6 µg/mL) in the test on Staphylococcus aureus [1]; 50 µM (≈ 17.8 µg/mL) in the test with Staphylococcus aureus [2]; 50 µM (≈ 17.8 µg/mL) with Enterococcus faecalis [3]; 50 µM (≈ 17.8 µg/mL) with Staphylococcus aureus [4]; 100 µM (≈ 35.6 µg/mL) with Enterococcus faecalis [6]; 50 µM (≈ 17.8 µg/mL) with Staphylococcus aureus [7]. The minimal inhibitory concentration (MIC) in the test with Staphylococcus aureus [8] was 100 µM (≈ 35.6 µg/mL); in the test with Enterococcus faecalis [10] it was 50 µM (≈ 17.8 µg/mL); in the test on Enterococcus faecalis [11], 50 µM (≈ 17.8 µg/mL); with Staphylococcus aureus [12], 100 µM (≈ 35.6 µg/mL). Also, the outcome with Pseudomonas aeruginosa, in the test on Cell membrane, in the test on Klebsiella pneumoniae and in the test with Escherichia coli was inactive. Besides, the IC50 in test [5] was 1.17 µM.
As for `O=C(NC(=S)NNC(=O)c1ccccc1O)c1ccc(Cl)c(Cl)c1`, the minimal inhibitory concentration (MIC) with Staphylococcus aureus [1] amounted to 25 µM (≈ 9.61 µg/mL); with Staphylococcus aureus [2], 100 µM (≈ 38.4 µg/mL); in the test with Enterococcus faecalis [3], 50 µM (≈ 19.2 µg/mL); in the test on Staphylococcus aureus [4], 50 µM (≈ 19.2 µg/mL); in the test on Enterococcus faecalis [6], 12.5 µM (≈ 4.8 µg/mL); in the test with Staphylococcus aureus [7], 25 µM (≈ 9.61 µg/mL). Moreover, the MIC in the test with Staphylococcus aureus [8] is 25 µM (≈ 9.61 µg/mL); with Enterococcus faecalis [10], 50 µM (≈ 19.2 µg/mL); in the test on Enterococcus faecalis [11], 25 µM (≈ 9.61 µg/mL); in the test on Staphylococcus aureus [12] it was 25 µM (≈ 9.61 µg/mL). For the same molecule, the result in the test on Pseudomonas aeruginosa, with Klebsiella pneumoniae and in the test on Escherichia coli was inactive. The Activity in the test on Enterococcus faecalis [14] was greater than 50%. The IC50 in [5] was determined as 1.15 µM.
